# Measurements from ChEMBL document CHEMBL1157639, “Identification of inhibitors of drug-resistant Candida albicans strains from a library of bicyclic peptidomimetic compounds” (2010).
# Legend:
# Candida albicans [1] = test: Antifungal activity against pharmacoresistant Candida albicans AIDS68 infected in Wistar rat estrogen-dependent fungal vaginitis model assessed as fungal burden at 10 ug administered intravaginally 48 hrs after fungal infection measured on day 7 after infection; format: functional, Vagina
# Procedure, shortened: (§1)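 Oophorectomized female Wistar rats (80-100 g) got 0.5 mg estradiol benzoate s.c. Six days later they were inoculated intravaginally with >10⁷ YPD-grown yeast cells (28 °C, washed, hemocytometer-counted) in 0.1 mL saline. Treatment was given intravaginally at 1, 24 and 48 h post-challenge. Burden was counted by culturing 100 μL vaginal fluid on Sabouraud-chloramphenicol (50 μg/mL) agar, as CFU/mL ×1000, through day 28.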
# Candida albicans [2] = test: Antifungal activity against pharmacoresistant Candida albicans AIDS68 infected in Wistar rat estrogen-dependent fungal vaginitis model assessed as fungal burden at 10 ug administered intravaginally 48 hrs after fungal infection measured on day 5 after infection; format: functional, Vagina; procedure, shortened: as §1
# Candida albicans [3] = test: Antifungal activity against pharmacoresistant Candida albicans AIDS68 infected in Wistar rat estrogen-dependent fungal vaginitis model assessed as fungal burden at 10 ug administered intravaginally 24 hrs after fungal infection measured on day 2 after infection; format: functional, Vagina; procedure, shortened: as §1
# Candida albicans [4] = test: Antifungal activity against pharmacoresistant Candida albicans AIDS68 infected in Wistar rat estrogen-dependent fungal vaginitis model assessed as fungal burden at 10 ug administered intravaginally 1 hr after fungal infection measured on day 1 after infection; format: functional, Vagina; procedure, shortened: as §1
# Candida albicans [5] = test: Antifungal activity against pharmacoresistant Candida albicans AIDS68 infected in Wistar rat estrogen-dependent fungal vaginitis model assessed as fungal burden at 10 ug administered intravaginally 1 hr after fungal infection measured within 1 day of infection; format: functional, Vagina; procedure, shortened: as §1
# Candida albicans [6] = test: Antifungal activity against Candida albicans SA40 infected in Wistar rat estrogen-dependent fungal vaginitis model assessed as fungal burden at 10 ug administered intravaginally 48 hrs after fungal infection measured on day 28 after infection; format: functional, Vagina; procedure, shortened: as §1
# Candida albicans [7] = test: Antifungal activity against Candida albicans SA40 infected in Wistar rat estrogen-dependent fungal vaginitis model assessed as fungal burden at 10 ug administered intravaginally 48 hrs after fungal infection measured on day 21 after infection; format: functional, Vagina; procedure, shortened: as §1
# Candida albicans [8] = test: Antifungal activity against Candida albicans SA40 infected in Wistar rat estrogen-dependent fungal vaginitis model assessed as fungal burden at 10 ug administered intravaginally 48 hrs after fungal infection measured on day 14 after infection; format: functional, Vagina; procedure, shortened: as §1
# Candida albicans [9] = test: Antifungal activity against Candida albicans SA40 infected in Wistar rat estrogen-dependent fungal vaginitis model assessed as fungal burden at 10 ug administered intravaginally 48 hrs after fungal infection measured on day 7 after infection; format: functional, Vagina; procedure, shortened: as §1
# Candida albicans [10] = test: Antifungal activity against Candida albicans SA40 infected in Wistar rat estrogen-dependent fungal vaginitis model assessed as fungal burden at 10 ug administered intravaginally 48 hrs after fungal infection measured on day 5 after infection; format: functional, Vagina; procedure, shortened: as §1
# Candida albicans [11] = test: Antifungal activity against Candida albicans SA40 infected in Wistar rat estrogen-dependent fungal vaginitis model assessed as fungal burden at 10 ug administered intravaginally 24 hrs after fungal infection measured on day 2 after infection; format: functional, Vagina; procedure, shortened: as §1
# Candida albicans [12] = test: Antifungal activity against Candida albicans SA40 infected in Wistar rat estrogen-dependent fungal vaginitis model assessed as fungal burden at 10 ug administered intravaginally 1 hr after fungal infection measured on day 1 after infection; format: functional, Vagina; procedure, shortened: as §1
# Candida albicans [13] = test: Antifungal activity against Candida albicans SA40 infected in Wistar rat estrogen-dependent fungal vaginitis model assessed as fungal burden at 10 ug administered intravaginally 1 hr after fungal infection measured within 1 day of infection; format: functional, Vagina; procedure, shortened: as §1
# Candida albicans [14] = test: Antifungal activity against pharmacoresistant Candida albicans AIDS68 infected in Wistar rat estrogen-dependent fungal vaginitis model assessed as fungal burden at 10 ug administered intravaginally 48 hrs after fungal infection measured on day 14 after infection; format: functional, Vagina; procedure, shortened: as §1
# Candida albicans [15] = test: Antifungal activity against pharmacoresistant Candida albicans AIDS68 infected in Wistar rat estrogen-dependent fungal vaginitis model assessed as fungal burden at 10 ug administered intravaginally 48 hrs after fungal infection measured on day 21 after infection; format: functional, Vagina; procedure, shortened: as §1
# Candida albicans [16] = test: Antifungal activity against pharmacoresistant Candida albicans AIDS68 infected in Wistar rat estrogen-dependent fungal vaginitis model assessed as fungal burden at 10 ug administered intravaginally 48 hrs after fungal infection measured on day 28 after infection; format: functional, Vagina; procedure, shortened: as §1
# Candida albicans [17] = test: Antifungal activity against pharmacoresistant Candida albicans AIDS68 infected in Wistar rat estrogen-dependent fungal vaginitis model assessed as fungal burden at 10 uM administered intravaginally 48 hrs after fungal infection measured on day 28 after infection; format: functional, Vagina; procedure, shortened: as §1
# Candida albicans [18] = test: Antifungal activity against pharmacoresistant Candida albicans AIDS68 infected in Wistar rat estrogen-dependent fungal vaginitis model assessed as fungal burden at 10 uM administered intravaginally 48 hrs after fungal infection measured on day 21 after infection; format: functional, Vagina; procedure, shortened: as §1
# Candida albicans [19] = test: Antifungal activity against pharmacoresistant Candida albicans AIDS68 infected in Wistar rat estrogen-dependent fungal vaginitis model assessed as fungal burden at 10 uM administered intravaginally 48 hrs after fungal infection measured on day 14 after infection; format: functional, Vagina; procedure, shortened: as §1
# Candida albicans [20] = test: Antifungal activity against pharmacoresistant Candida albicans AIDS68 infected in Wistar rat estrogen-dependent fungal vaginitis model assessed as fungal burden at 10 uM administered intravaginally 48 hrs after fungal infection measured on day 7 after infection; format: functional, Vagina; procedure, shortened: as §1
# Candida albicans [21] = test: Antifungal activity against pharmacoresistant Candida albicans AIDS68 infected in Wistar rat estrogen-dependent fungal vaginitis model assessed as fungal burden at 10 uM administered intravaginally 48 hrs after fungal infection measured on day 5 after infection; format: functional, Vagina; procedure, shortened: as §1
# Candida albicans [22] = test: Antifungal activity against pharmacoresistant Candida albicans AIDS68 infected in Wistar rat estrogen-dependent fungal vaginitis model assessed as fungal burden at 10 uM administered intravaginally 24 hrs after fungal infection measured on day 2 after infection; format: functional, Vagina; procedure, shortened: as §1
# Candida albicans [23] = test: Antifungal activity against pharmacoresistant Candida albicans AIDS68 infected in Wistar rat estrogen-dependent fungal vaginitis model assessed as fungal burden at 10 uM administered intravaginally 1 hr after fungal infection measured on day 1 after infection; format: functional, Vagina; procedure, shortened: as §1
# Candida albicans [24] = test: Antifungal activity against Candida albicans SA40 infected in Wistar rat estrogen-dependent fungal vaginitis model assessed as fungal burden at 10 uM administered intravaginally 48 hrs after fungal infection measured on day 28 after infection; format: functional, Vagina; procedure, shortened: as §1
# Candida albicans [25] = test: Antifungal activity against Candida albicans SA40 infected in Wistar rat estrogen-dependent fungal vaginitis model assessed as fungal burden at 10 uM administered intravaginally 48 hrs after fungal infection measured on day 21 after infection; format: functional, Vagina
# Procedure, shortened: (§2)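 Oophorectomized female Wistar rats (80-100 g), given 0.5 mg estradiol benzoate subcutaneously, were challenged intravaginally six days later with >10⁷ YPD-grown yeast cells in 0.1 mL saline. Compound at 10 μM was instilled intravaginally at 1, 24 and 48 h post-challenge. Vaginal fluid samples (100 μL) were plated on Sabouraud agar with chloramphenicol (50 μg/mL), and burden was expressed as CFU/mL ×1000.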
# Candida albicans [26] = test: Antifungal activity against Candida albicans SA40 infected in Wistar rat estrogen-dependent fungal vaginitis model assessed as fungal burden at 10 uM administered intravaginally 48 hrs after fungal infection measured on day 14 after infection; format: functional, Vagina; procedure, shortened: as §2
# Candida albicans [27] = test: Antifungal activity against Candida albicans SA40 infected in Wistar rat estrogen-dependent fungal vaginitis model assessed as fungal burden at 10 uM administered intravaginally 48 hrs after fungal infection measured on day 7 after infection; format: functional, Vagina; procedure, shortened: as §2
# Candida albicans [28] = test: Antifungal activity against Candida albicans SA40 infected in Wistar rat estrogen-dependent fungal vaginitis model assessed as fungal burden at 10 uM administered intravaginally 48 hrs after fungal infection measured on day 5 after infection; format: functional, Vagina; procedure, shortened: as §2
# Candida albicans [29] = test: Antifungal activity against Candida albicans SA40 infected in Wistar rat estrogen-dependent fungal vaginitis model assessed as fungal burden at 10 uM administered intravaginally 24 hrs after fungal infection measured on day 2 after infection; format: functional, Vagina; procedure, shortened: as §2
# Candida albicans [30] = test: Antifungal activity against Candida albicans SA40 infected in Wistar rat estrogen-dependent fungal vaginitis model assessed as fungal burden at 10 uM administered intravaginally 1 hr after fungal infection measured on day 1 after infection; format: functional, Vagina; procedure, shortened: as §2
# Candida albicans [31] = test: Antifungal activity against Candida albicans SA40 infected in Wistar rat estrogen-dependent fungal vaginitis model assessed as fungal burden at 10 uM administered intravaginally 1 hr after fungal infection measured within 1 day of infection; format: functional, Vagina; procedure, shortened: as §1
# [32] = molecular target: Secreted aspartic protease 2 (Candida albicans) (UniProt P0CS83); test: Inhibition of Candida albicans SAP2 at 0.2 uM by spectrophotometry relative to pepstatin A
# Procedure, shortened: (§3)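 Sample was mixed with 1% (w/v) BSA substrate in 50 mM sodium citrate, pH 3.2, plus SAP2 protease (1 μg/mL stock solution) and incubated 30 min at 37 °C. The reaction was stopped with 10% TCA, kept 30 min on ice, and centrifuged; supernatant A280 was read. Percent inhibition was taken from ΔOD, with control proteinase minus proteinase plus pepstatin A set as 100%.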
# [33] = molecular target: Secreted aspartic protease 2 (Candida albicans) (UniProt P0CS83); test: Inhibition of Candida albicans SAP2 at 0.02 uM by spectrophotometry relative to pepstatin A; procedure, shortened: as §3
# [34] = molecular target: Secreted aspartic protease 2 (Candida albicans) (UniProt P0CS83); test: Inhibition of Candida albicans SAP2 at 20 uM by spectrophotometry relative to pepstatin A; procedure, shortened: as §3
# [35] = molecular target: Secreted aspartic protease 2 (Candida albicans) (UniProt P0CS83); test: Inhibition of Candida albicans SAP2 at 2 uM by spectrophotometry relative to pepstatin A; procedure, shortened: as §3
# [36] = molecular target: Secreted aspartic protease 2 (Candida albicans) (UniProt P0CS83); test: Inhibition of Candida albicans SAP2 at 10 uM by spectrophotometry relative to pepstatin A; procedure, shortened: as §3
# [37] = molecular target: Secreted aspartic protease 2 (Candida albicans) (UniProt P0CS83); test: Inhibition of Candida albicans SAP2 at 10 uM by spectrophotometry; procedure, shortened: as §3
# Sequence of Secreted aspartic protease 2 (Candida albicans) (P0CS83 57-398 limits assumed): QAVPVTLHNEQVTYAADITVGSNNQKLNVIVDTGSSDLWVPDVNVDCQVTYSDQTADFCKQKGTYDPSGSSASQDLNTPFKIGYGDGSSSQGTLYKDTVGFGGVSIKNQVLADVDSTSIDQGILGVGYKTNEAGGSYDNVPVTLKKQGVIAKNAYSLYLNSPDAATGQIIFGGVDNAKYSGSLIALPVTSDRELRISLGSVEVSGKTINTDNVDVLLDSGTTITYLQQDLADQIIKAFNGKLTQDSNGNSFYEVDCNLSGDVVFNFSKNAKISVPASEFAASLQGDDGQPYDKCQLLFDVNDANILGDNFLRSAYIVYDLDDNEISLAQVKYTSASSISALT
smiles,measurement,setting,value
OC(Cn1cncn1)(Cn1cncn1)c1ccc(F)cc1F [FLUCONAZOLE],Activity,Candida albicans [1],44 ×10³ CFU/ml
same,Activity,Candida albicans [2],61 ×10³ CFU/ml
same,Activity,Candida albicans [3],93 ×10³ CFU/ml
same,Activity,Candida albicans [4],100 ×10³ CFU/ml
same,Activity,Candida albicans [5],>100 ×10³ CFU/ml
same,Activity,Candida albicans [6],0 ×10³ CFU/ml
same,Activity,Candida albicans [7],1.25 ×10³ CFU/ml
same,Activity,Candida albicans [8],5 ×10³ CFU/ml
same,Activity,Candida albicans [9],11.7 ×10³ CFU/ml
same,Activity,Candida albicans [10],25.7 ×10³ CFU/ml
same,Activity,Candida albicans [11],49.7 ×10³ CFU/ml
same,Activity,Candida albicans [12],53.5 ×10³ CFU/ml
same,Activity,Candida albicans [13],100 ×10³ CFU/ml
same,Activity,Candida albicans [14],18.7 ×10³ CFU/ml
same,Activity,Candida albicans [15],11.7 ×10³ CFU/ml
same,Activity,Candida albicans [16],0 ×10³ CFU/ml
O=C([C@@H]1O[C@H]2CN(Cc3ccccc3)C(=O)[C@@H]1O2)N1CCCCC1,Activity,Candida albicans [17],0 ×10³ CFU/ml
same,Activity,Candida albicans [18],3.4 ×10³ CFU/ml
same,Activity,Candida albicans [19],12.8 ×10³ CFU/ml
same,Activity,Candida albicans [20],23.2 ×10³ CFU/ml
same,Activity,Candida albicans [21],40.6 ×10³ CFU/ml
same,Activity,Candida albicans [22],62.6 ×10³ CFU/ml
same,Activity,Candida albicans [23],71.8 ×10³ CFU/ml
same,Activity,Candida albicans [24],1.2 ×10³ CFU/ml
same,Activity,Candida albicans [25],8 ×10³ CFU/ml
same,Activity,Candida albicans [26],14.4 ×10³ CFU/ml
same,Activity,Candida albicans [27],30.6 ×10³ CFU/ml
same,Activity,Candida albicans [28],39.2 ×10³ CFU/ml
same,Activity,Candida albicans [29],57.6 ×10³ CFU/ml
same,Activity,Candida albicans [30],70 ×10³ CFU/ml
same,Activity,Candida albicans [31],>100 ×10³ CFU/ml
same,inhibition,[32],19%
same,inhibition,[33],0%
same,inhibition,[34],74%
same,inhibition,[35],50%
same,inhibition,[36],67%
O=C([C@@H]1O[C@H]2CN(Cc3ccccc3)C(=O)[C@@H]1O2)N1CCCNCC1,inhibition,[34],63%
same,inhibition,[36],19%
same,inhibition,[37],10%
